Laboratory results as given in ChEMBL document CHEMBL4028836, “Optimization of M4 positive allosteric modulators (PAMs): The discovery of VU0476406, a non-human primate in vivo tool compound for translational pharmacology” (Bioorg Med Chem Lett, 2017).

Key:
[1] = target: Muscarinic acetylcholine receptor M2 (Homo sapiens, UniProt P08172); test: Activity at human M2 receptor
[2] = Drug metabolism in human cryopreserved hepatocytes assessed as metabolite M5 formation; type: ADME, cell-based, Hepatocyte
[3] = target: Cytochrome P450 3A4 (Homo sapiens, UniProt P08684); test: Inhibition of CYP3A4 (unknown origin); type: ADME
Sequence of Cytochrome P450 3A4 (P08684 whole entry): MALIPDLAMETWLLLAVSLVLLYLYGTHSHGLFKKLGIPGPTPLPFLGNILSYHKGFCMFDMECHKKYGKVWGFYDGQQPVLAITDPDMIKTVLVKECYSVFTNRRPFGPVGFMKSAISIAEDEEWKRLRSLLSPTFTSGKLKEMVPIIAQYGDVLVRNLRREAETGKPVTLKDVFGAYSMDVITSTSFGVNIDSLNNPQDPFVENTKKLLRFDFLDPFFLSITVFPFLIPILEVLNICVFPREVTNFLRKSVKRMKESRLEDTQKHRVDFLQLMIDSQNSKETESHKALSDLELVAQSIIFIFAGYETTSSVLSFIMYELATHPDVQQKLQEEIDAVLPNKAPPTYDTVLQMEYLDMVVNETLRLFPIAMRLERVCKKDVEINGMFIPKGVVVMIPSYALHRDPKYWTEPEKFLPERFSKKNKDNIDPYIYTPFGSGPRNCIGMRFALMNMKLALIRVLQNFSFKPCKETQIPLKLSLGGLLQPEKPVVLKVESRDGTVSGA

[4] = Drug metabolism in human cryopreserved hepatocytes assessed as metabolite M1 formation; type: ADME, cell-based, Hepatocyte
[5] = test system: Salmonella typhimurium; test: Mutagenicity in Salmonella typhimurium TA100 in absence of S9 fraction by mini-Ames test; type: toxicity; details: salmonella enterica subsp. enterica serovar typhimurium
How it was run: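 Mini-Ames mutagenicity assay in Salmonella typhimurium strains TA98 and TA100, run with and without S9 metabolic activation.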

[6] = Drug metabolism in human cryopreserved hepatocytes assessed as metabolite M2 formation; type: ADME, cell-based, Hepatocyte
[7] = Drug metabolism in rat cryopreserved hepatocytes assessed as metabolite M6 formation; type: ADME, cell-based, Hepatocyte
[8] = target: T1, Cytochrome P450 1A2 (Homo sapiens, UniProt P05177); test: Inhibition of CYP1A2 (unknown origin); type: ADME
T1 sequence (P05177 whole entry): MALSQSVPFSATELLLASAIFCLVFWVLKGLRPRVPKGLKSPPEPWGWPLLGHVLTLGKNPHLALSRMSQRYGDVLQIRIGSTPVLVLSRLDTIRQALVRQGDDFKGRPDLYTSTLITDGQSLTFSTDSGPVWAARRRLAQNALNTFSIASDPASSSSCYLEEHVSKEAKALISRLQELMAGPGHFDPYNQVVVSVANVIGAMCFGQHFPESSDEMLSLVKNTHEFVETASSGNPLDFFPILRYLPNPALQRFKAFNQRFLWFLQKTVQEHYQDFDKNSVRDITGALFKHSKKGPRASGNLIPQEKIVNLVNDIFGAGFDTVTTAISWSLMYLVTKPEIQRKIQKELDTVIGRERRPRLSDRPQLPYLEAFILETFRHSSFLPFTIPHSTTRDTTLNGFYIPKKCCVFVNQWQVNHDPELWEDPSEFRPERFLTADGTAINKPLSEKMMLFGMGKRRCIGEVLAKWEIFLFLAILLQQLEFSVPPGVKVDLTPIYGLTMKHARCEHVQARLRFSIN

[9] = Drug metabolism in cynomolgus monkey cryopreserved hepatocytes assessed as metabolite M7 formation; type: ADME, cell-based, Macaca fascicularis, Hepatocyte
[10] = Drug metabolism in human cryopreserved hepatocytes assessed as metabolite M3 formation; type: ADME, cell-based, Hepatocyte
[11] = Drug metabolism in rat cryopreserved hepatocytes assessed as metabolite M5 formation; type: ADME, cell-based, Hepatocyte
[12] = Drug metabolism in dog cryopreserved hepatocytes assessed as metabolite M6 formation; type: ADME, cell-based, Canis lupus familiaris, Hepatocyte
[13] = Drug metabolism in rat cryopreserved hepatocytes assessed as metabolite M1 formation; type: ADME, cell-based, Hepatocyte
[14] = Brain to plasma permeability coefficient, Kp of the compound in Sprague-Dawley rat at 0.1 to 0.2 mg/kg, iv measured at 0.25 hrs post dose; type: ADME, organism-based
How it was run: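 Sprague-Dawley rats were dosed IV at 0.1–0.2 mg/kg, with brain and plasma sampled at 0.25 hr. Brain:plasma Kp was calculated, with Kp,uu where unbound fractions were available.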

[15] = Drug metabolism in cynomolgus monkey cryopreserved hepatocytes assessed as metabolite M1 formation; type: ADME, cell-based, Macaca fascicularis, Hepatocyte
[16] = Drug metabolism in human cryopreserved hepatocytes assessed as metabolite M7 formation; type: ADME, cell-based, Hepatocyte

Sequence of Muscarinic acetylcholine receptor M2 (P08172 whole entry): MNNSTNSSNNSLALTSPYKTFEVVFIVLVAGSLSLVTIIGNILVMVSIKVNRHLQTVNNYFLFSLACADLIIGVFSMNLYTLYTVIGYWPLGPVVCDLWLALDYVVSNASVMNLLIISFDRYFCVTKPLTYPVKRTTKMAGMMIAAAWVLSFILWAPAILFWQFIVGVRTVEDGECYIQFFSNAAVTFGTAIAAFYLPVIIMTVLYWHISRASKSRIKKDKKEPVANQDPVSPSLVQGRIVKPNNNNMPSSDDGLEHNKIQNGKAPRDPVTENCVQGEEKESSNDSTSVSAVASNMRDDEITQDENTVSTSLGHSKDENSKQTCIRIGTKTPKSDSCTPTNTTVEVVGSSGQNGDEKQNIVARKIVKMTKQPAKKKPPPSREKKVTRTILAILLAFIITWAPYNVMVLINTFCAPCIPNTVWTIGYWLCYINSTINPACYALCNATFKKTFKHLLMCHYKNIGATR

Cc1nnc2sc(C(=O)NCc3ccc(-c4cccnc4F)cc3)c(N)c2c1C
EC50 [1]: > 30 µM | Drug metabolism [2]: Metabolite_Detected | IC50 [3]: > 30 µM | Drug metabolism [4]: Metabolite_Detected | Activity [5]: Non-Toxic | Drug metabolism [6]: Metabolite_Detected | Drug metabolism [7]: Metabolite_Detected | IC50 [8]: 11 µM | Drug metabolism [9]: Metabolite_Detected | Drug metabolism [10]: Metabolite_Detected | Drug metabolism [11]: Metabolite_Detected | Drug metabolism [12]: Metabolite_Detected | Drug metabolism [13]: Metabolite_Detected | Kp [14]: 0.11 | Drug metabolism [15]: Metabolite_Detected | Drug metabolism [16]: Metabolite_Detected
